As a reminder, the IC50 is the concentration needed to halve the response being measured.

Holding throughout (type): functional, cell-based
For one assay, the system named is HL-60. Kind of assay: Cytotoxicity against human HL60 cells by MTT assay. Put shortly:
(§1)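 Human tumour lines (erythroid leukemic K562, promyelocytic leukemia HL-60, breast adenocarcinoma MCF-7, lung carcinoma A549) exposed to compounds; viability read by MTT method, following a previously published protocol; IC50 values derived.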
For orientation: Formazan colour is commonly taken as a measure of viable cells.

The next assay relates to MCF7. The experiment in a line: Cytotoxicity against human MCF7 cells by MTT assay. In a few lines: as §1
The subject of another assay is A549. The experiment in a line: Cytotoxicity against human A549 cells by MTT assay. Put shortly:
as §1

Another assay relates to K562. Kind of assay: Cytotoxicity against human K562 cells by MTT assay. Put shortly:
as §1

In the case of `C[C@@H]1NC(=O)c2ccccc2-n2c1nc1c(O)cccc1c2=O`, the IC50 in the assay with HL-60, in the assay on MCF7, in the assay with A549 and in the assay on K562 was > 10 µM in each case.
As to `C[C@H]1NC(=O)c2ccccc2-n2c1nc1ccccc1c2=O`, the IC50 in the assay with HL-60, in the assay on MCF7, with A549 and with K562 was > 10 µM each time.
With `CC1(C)C=Cc2c(ccc3c2NC(=O)[C@@]32[C@H](O)[C@@]34NC(=O)[C@]5(CCCN5C3=O)C[C@H]4C2(C)C)O1` [SCLEROTIAMIDE], the IC50 with HL-60 is 45 µM; in the assay with MCF7, > 10 µM; with A549, > 10 µM; in the assay on K562, 26 µM.
As to `CC(C)CC(=O)OC(/C(=N/O)C(N)=O)C(C)C` (configuration not stated), the IC50 in the assay on HL-60, in the assay with MCF7, in the assay with A549 and in the assay with K562 was > 10 µM throughout.
`C[C@@H]1NC(=O)c2ccccc2-n2c1nc1c(c2=O)C=CC=CO1`: the IC50 in the assay on HL-60, in the assay on MCF7, with A549 and in the assay with K562 was > 10 µM each time.
Regarding `CC1(C)C=Cc2c3c(cc(Cl)c2O1)[C@@]1(C(=O)N3)[C@H](O)[C@@]23NC(=O)[C@]4(CCCN4C2=O)C[C@H]3C1(C)C`, the IC50 in the assay on HL-60 is > 10 µM; in the assay with MCF7, > 10 µM; in the assay on A549, > 10 µM; in the assay on K562 it was 44 µM.
For `O=C1NCc2nc3c(O)cccc3c(=O)n2-c2ccccc21`, the IC50 in the assay on HL-60, in the assay with MCF7, in the assay with A549 and in the assay with K562 was > 10 µM each time.
Turning to `CC1(C)C=Cc2c(ccc3c2NC(=O)[C@@]32[C@@H](O)[C@@]34NC(=O)[C@]5(CCCN5C3=O)C[C@H]4C2(C)C)O1`, the IC50 in the assay on HL-60 was > 10 µM; with MCF7 it was > 10 µM; in the assay on A549, > 10 µM; in the assay with K562, 53 µM.

The values above are taken from ChEMBL document CHEMBL2375315, “Alkaloids from the deep-sea-derived fungus Aspergillus westerdijkiae DFFSCS013” (J Nat Prod, 2013).
